Assays:
L1210 (1565) [1] = test: Inhibitory activity against L 1210 cell proliferation; format: functional, cell-based; conditions: Mus musculus
In short: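 L1210 murine leukemia cells grown in RPMI 1640 with 10% fetal calf serum, 2 mM L-glutamine, penicillin/streptomycin and 10 mM Hepes (pH 7.4). Cells exposed to graded drug concentrations for 48 h. Microculture tetrazolium assay read-out; IC50 is the concentration reducing optical density by 50% relative to untreated controls.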

L1210 (1565) [2] = test: Percent inhibition against cells in G 1 phase by the compound at the dose 25 uM; format: functional; conditions: Mus musculus
L1210 (1565) [3] = test: Percent inhibition against cells in G 1 phase by the compound; format: functional, Mus musculus
L1210 (1565) [4] = test: Percent inhibition against cells in G 1 phase by the compound at the dose 5 uM; format: functional; conditions: Mus musculus
L1210 (1565) [5] = test: Percent inhibition against cells in G 1 phase by the compound at the dose 10 uM; format: functional; conditions: Mus musculus

Row | SMILES | IC50 (L1210 (1565) [1]) | further results
1 | COc1ccc(COc2cc3c(cc2OC)C(C(=O)c2ccccc2)=NCC3)cc1 | 11.1 µM | –
2 | CCCCCOc1cc2c(cc1OC)C(C(=O)c1ccccc1)=NCC2 | 4.5 µM | –
3 | COc1cc2c(cc1OCC=C(C)C)CCN=C2C(=O)c1ccccc1 | 9.4 µM | inhibition at 25 µM (L1210 (1565) [2]): 65%
4 | COc1cc2c(cc1OCc1ccccc1)C(C(=O)c1ccccc1)=NCC2 | 3.6 µM | –
5 | CC(C)COc1ccc2c(c1)CCN=C2C(=O)c1ccccc1 | 11.9 µM | –
6 | C/C=C/COc1cc2c(cc1OC)C(C(=O)c1ccccc1)=NCC2 | 13.1 µM | –
7 | CCCCCOc1cc2ccnc(C(=O)c3ccccc3)c2cc1OC | > 10 µM | –
8 | c1ccc(COc2ccc3c(c2)CCN=C3c2ccccc2)cc1 | > 10 µM | –
9 | COc1cc2c(cc1OCc1ccccc1)CCN=C2C(=O)c1cccc(O)c1 | 5.3 µM | inhibition at 5 µM (L1210 (1565) [4]): 67%
10 | O=C(C1=NCCc2cc(OCc3ccccc3)ccc21)c1ccccc1 | 6.5 µM | inhibition at 10 µM (L1210 (1565) [5]): 54%
11 | COc1cc2ccnc(C(=O)c3ccccc3)c2cc1OCc1ccccc1 | > 10 µM | –
12 | CCCCCOc1cc2c(cc1OC)CCN=C2C(=O)c1ccccc1 | 3.7 µM | inhibition at 5 µM (L1210 (1565) [4]): 63%
13 | COc1cc2c(cc1OCc1ccccc1)CCN=C2C(=O)c1ccccc1 | 4.1 µM | inhibition at 10 µM (L1210 (1565) [5]): 85%
14 | CC(C)=CCOc1ccc2c(c1)CCN=C2C(=O)c1ccccc1 | 3.8 µM | –
15 | CCCCC1=NCCc2cc(OCc3ccccc3)c(OC)cc21 | > 10 µM | –
16 | COc1cccc(C(=O)C2=NCCc3cc(OCc4ccccc4)ccc32)c1 | 1.4 µM | –
17 | COc1cccc(C(=O)C2=NCCc3cc(OCc4ccccc4)c(OC)cc32)c1 | 2.5 µM | –
18 | COc1cc2c(cc1OCc1ccccc1)CCN=C2C(=O)c1cccc(OC(C)=O)c1 | 4.7 µM | –
19 | COc1cc2c(cc1OCc1ccccc1)CCN=C2C(=O)c1ccccc1OC | > 10 µM | –
20 | COc1cc2c(C(=O)c3ccccc3)nccc2cc1O | > 10 µM | –
21 | COc1cc2c(cc1OCc1ccccc1)CCN=C2C(=O)c1cccc(S(=O)(=O)c2ccc(C)cc2)c1 | 4.1 µM | inhibition at 25 µM (L1210 (1565) [2]): 70%
22 | COc1cc2c(cc1O)CCN=C2C(=O)c1ccccc1 | > 10 µM | –
23 | CCCCC1=NCCc2cc(OCc3ccccc3)ccc21 | > 10 µM | –
24 | COc1cc2c(C(=O)c3cccc(O)c3)nccc2cc1OCc1ccccc1 | 11.6 µM | –
25 | COc1cc2c(cc1OCc1ccccc1)CCN=C2C(=O)c1ccc(OS(=O)(=O)c2ccc(C)cc2)cc1 | > 10 µM | –
26 | CCOc1cc2c(cc1OC)C(C(=O)c1ccccc1)=NCC2 | 11.9 µM | –

Now from value to molecule, other results behind:

Row | IC50 (L1210 (1565) [1]) | SMILES | further results
27 | > 10 µM | COc1cc2c(cc1OCc1ccccc1)CCN=C2C(=O)c1ccc(O)cc1 | –
28 | > 10 µM | COc1ccc(C(=O)C2=NCCc3cc(OCc4ccccc4)ccc32)cc1 | –
29 | 13 µM | COc1ccc(C(=O)C2=NCCc3cc(OCc4ccccc4)c(OC)cc32)cc1OC | –
30 | > 10 µM | COc1ccc(C(=O)C2=NCCc3cc(OCc4ccccc4)ccc32)cc1OC | –
31 | > 10 µM | COc1cc2c(C(=O)c3ccccc3)nccc2cc1OCc1ccccc1 | –
32 | > 10 µM | COc1cc2c(cc1OCc1ccccc1)CCN=C2C(=O)c1ccccc1O | –
33 | > 10 µM | COc1cc2c(cc1O)C(C(=O)c1ccccc1)=NCC2 | –
34 | > 10 µM | COc1cc2c(cc1O)CCN=C2c1ccccc1 | –
35 | > 10 µM | COc1cc2c(cc1OCc1ccccc1)CCN=C2C(=O)c1ccccc1OS(=O)(=O)c1ccc(C)cc1 | –
36 | 7.7 µM | CCCCCOc1cc2c(cc1OC)C(C)=NCC2 | Inhibition (L1210 (1565) [3]): 72%
37 | 9.8 µM | C[N+]1=C(C(=O)c2ccccc2)c2ccc(OCc3ccccc3)cc2CC1 | –
38 | > 10 µM | COc1cc2c(cc1OCc1ccccc1)CCN=C2c1ccccc1O | –
39 | > 10 µM | COc1ccc(C(=O)C2=[N+](C)CCc3cc(OCc4ccccc4)c(OC)cc32)cc1OC | –
40 | 12.3 µM | COc1ccccc1C(=O)C1=NCCc2cc(OCc3ccccc3)ccc21 | –
41 | 11.5 µM | COc1cc2c(C(=O)c3ccc(O)cc3)nccc2cc1OCc1ccccc1 | –
42 | > 10 µM | COc1cc2c(C(=O)c3ccccc3O)nccc2cc1OCc1ccccc1 | –
43 | 1 µM | CCCCCOc1ccc2c(c1)CCN=C2C(=O)c1ccccc1 | inhibition at 5 µM (L1210 (1565) [4]): 63%
44 | > 10 µM | COc1ccc(COc2cc3ccnc(C(=O)c4ccccc4)c3cc2OC)cc1 | –
45 | 6.1 µM | COc1cc2c(cc1OCC(C)C)CCN=C2C(=O)c1ccccc1 | inhibition at 25 µM (L1210 (1565) [2]): 63%
46 | > 10 µM | COc1cc2ccnc(C(=O)c3ccccc3)c2cc1O | –
47 | > 10 µM | C/C=C/COc1ccc2c(c1)CCN=C2C(=O)c1ccccc1 | –
48 | > 10 µM | COc1cc2c(cc1OCc1ccccc1)CCN=C2c1ccccc1 | –

Source: ChEMBL document CHEMBL1135828, “Syntheses and antitumor targeting G1 phase of the cell cycle of benzoyldihydroisoquinolines and related 1-substituted isoquinolines” (J Med Chem, 2002)
